Assay outcomes as filed in PubChem BioAssay.
This is a sample that favours compounds with a hit; in the whole collection about 2.1% have one here.
MEX-5 binding: C. elegans MEX-5 TCR-2 RNA binding activity | Q9XUB2 | MEX-5/FITC-TCR2 RNA binding, fluorescence polarization; active compounds read low | activity score (negative = inhibition of binding), % at 10 µM | 0.38% of 300,000 active;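 active means inhibition past about -25% in most replicates, and total fluorescence under double the plate's negative control median, limit read from the data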;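 further: 0% = DMSO and -100% = 5 µM competing unlabeled TCR2 RNA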
Target sequence (Q9XUB2 whole entry, looked up): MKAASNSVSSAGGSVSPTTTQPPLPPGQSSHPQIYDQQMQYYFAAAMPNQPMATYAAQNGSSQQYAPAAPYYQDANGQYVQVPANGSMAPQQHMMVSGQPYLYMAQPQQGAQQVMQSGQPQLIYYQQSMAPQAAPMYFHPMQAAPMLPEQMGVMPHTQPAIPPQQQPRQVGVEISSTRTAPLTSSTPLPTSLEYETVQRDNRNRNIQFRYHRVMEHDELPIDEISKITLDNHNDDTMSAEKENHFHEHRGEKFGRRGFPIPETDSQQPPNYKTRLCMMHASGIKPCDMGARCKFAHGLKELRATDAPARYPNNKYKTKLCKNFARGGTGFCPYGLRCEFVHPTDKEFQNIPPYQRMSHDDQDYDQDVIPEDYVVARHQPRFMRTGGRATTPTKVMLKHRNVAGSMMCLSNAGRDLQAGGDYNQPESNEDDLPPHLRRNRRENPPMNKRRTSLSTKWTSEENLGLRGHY
Runt-CBFb FRET: Runt domain-CBFb interaction inhibition | inhibition, % at 20 µM | Cerulean-Runt/Venus-CBFb FRET ratio 530/480, 1 h | 0.46% of 220,000 active | AID 1496;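 active means inhibition over about 50% at 20 µM in the single-dose screen, limit read from the data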;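 further: 0% = DMSO wells and 100% = excess unlabeled CBFb competitor control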
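test system = Cerulean-tagged RUNX1 Runt domain (FRET donor) fusion protein | reagent = Venus-CBFb binding partner, 100 nM | incubation = protein complex preformed 1 h, compound exposure 1 h, room temperature, dark | detection = FRET fluorescence | read-out basis = loss of energy transfer signal | controls = 5 µM unlabeled CBFb as full-inhibition high control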
RanGTP-Impb inh: disruptors of Ran-importin-beta complex formation – biochemical, FRET, CFP-Ran, YFP-importin-beta, homogeneous, primary screen | cell-free CFP-Ran/YFP-importin-beta FRET ratio | inhibition, % (concentration not given with the values) | 1.1% of 300,000 active;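 active means more than half of the replicate wells show a fall in the fluorescence ratio signal beyond about 16%, limit read from the data, passing the limit was not always enough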;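 further: 0% = DMSO wells and 100% = Ran loaded with GDP instead of GTP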
KLK7 zymogen act: activators of human kallikrein-7 zymogen. P49862. purified proKLK7, EDANS-DABCYL substrate fluorescence; 100% is mature enzyme control, 0% vehicle. activation, % at 7 µM. 0.9% of 370,000 active. AID 652039;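 active means activation above the mean of all tested compounds plus 3 SD, computed per campaign excluding outliers beyond control limits, cut at about 13% in these data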
Runt-SMMHC FRET: Runt domain-CBFb-SMMHC interaction inhibition; Cerulean-Runt/Venus-CBFb-SMMHC FRET ratio 530/480, 1 h; inhibition, % at 20 µM; 0.74% of 220,000 active; AID 1434;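 active means mean inhibition across duplicate retests at 20 µM reaching about 50%, limit read from the data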;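 further: 0% = DMSO wells and 100% = wells with excess untagged CBFb-SMMHC; inhibitors lower the FRET ratio by blocking Runt binding to CBFb-SMMHC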
Active calls of the source: *.

For CCCN=C1N(C)C[C@@H]2[C@@H]3C(=O)N(C)C(=O)[C@@H]3[C@](CC)(C(=O)OC)N12 the results were KLK7 zymogen act 0.
`Cc1ccc(C2c3sc(=O)[nH]c3SC3C(=O)NC(=O)C32)cc1` (configuration not stated) gave MEX-5 binding -46*, Runt-CBFb FRET 18, RanGTP-Impb inh -2, KLK7 zymogen act 0 and Runt-SMMHC FRET 13.
`CC1=C(C(=O)OCC2CCCO2)C(c2ccc(C)cc2)C2=C(CC(C)(C)CC2=O)N1` (configuration not stated) gave MEX-5 binding -1, Runt-CBFb FRET 20, RanGTP-Impb inh 5, KLK7 zymogen act 11 and Runt-SMMHC FRET 56*.
Screening CN(C)S(=O)(=O)c1ccc2[nH]cc(/C=C/c3nc4ccccc4c(=O)n3-c3ccccc3)c2c1 returned MEX-5 binding -3, Runt-CBFb FRET -46, RanGTP-Impb inh 29*, KLK7 zymogen act -13 and Runt-SMMHC FRET -35.
For COc1cc([C@@H]2[C@H]3CNCC=C3C(C#N)=C(N)C2(C#N)C#N)ccc1OC(C)C the results were MEX-5 binding -8, Runt-CBFb FRET 7, RanGTP-Impb inh 63*, KLK7 zymogen act 2 and Runt-SMMHC FRET 52.
O=C(NNc1c2ccccc2nc2ccccc12)c1cccc(O)c1 was read as MEX-5 binding 2, Runt-CBFb FRET 22, RanGTP-Impb inh inconclusive, KLK7 zymogen act 1 and Runt-SMMHC FRET 35.
`Nc1c(NCCC2=CCCCC2)c(=O)[nH]c(=O)n1Cc1ccccc1` gave MEX-5 binding -50*, Runt-CBFb FRET 2, RanGTP-Impb inh inconclusive, KLK7 zymogen act -2 and Runt-SMMHC FRET 9.
For COc1ccc(C(=O)Nc2nc3ccccc3[nH]2)cc1OC the results were MEX-5 binding -1, Runt-CBFb FRET 0, RanGTP-Impb inh inconclusive, KLK7 zymogen act 0 and Runt-SMMHC FRET -1.
`CCC(=O)Nc1nn(CC(C)C)c2nc3ccc(C)cc3cc12` gave MEX-5 binding 2, RanGTP-Impb inh 24* and KLK7 zymogen act 0.
For O=Cc1ccc2ccc3cccnc3c2n1 the results were MEX-5 binding -34*, RanGTP-Impb inh inconclusive and KLK7 zymogen act 0.
CC(C)(C)CN1CCN(CC#Cc2ccccc2)CC1CCO (configuration not stated) was read as MEX-5 binding -4, RanGTP-Impb inh 7 and KLK7 zymogen act 0.
CCOC(=O)C1CCN(c2nc3ccccc3n2CC(=O)c2ccccc2)CC1 was read as MEX-5 binding -1, Runt-CBFb FRET 2, RanGTP-Impb inh 21*, KLK7 zymogen act 0 and Runt-SMMHC FRET -1.
Screening CN1CCN(c2ncnc3c2ncn3[C@H]2CN(Cc3ccncc3)C[C@@H](CO)O2)CC1 returned KLK7 zymogen act 0.
`CC1=NN(c2ccc(C(=O)O)c(N)c2)C(=O)C1` gave MEX-5 binding -39*, Runt-CBFb FRET 15, RanGTP-Impb inh -6, KLK7 zymogen act -1 and Runt-SMMHC FRET 11.
Screening O=C(NCc1ccco1)c1ccc(-c2ccc(F)c(F)c2)c2ccoc12 returned KLK7 zymogen act 0.
For CC1(C)Cc2c(sc3nc(C4CCCCC4)n(N)c(=O)c23)CO1 the results were Runt-CBFb FRET 1, RanGTP-Impb inh 5, KLK7 zymogen act 0 and Runt-SMMHC FRET 2.
Screening O=C(NCCCN1CCOCC1)c1ccc2c(c1)N(Cc1ccccc1)CCS2 returned MEX-5 binding -3, Runt-CBFb FRET 1, RanGTP-Impb inh 6, KLK7 zymogen act 10 and Runt-SMMHC FRET 0.
Screening N#Cc1c2ccc(OCC(N)=O)cc2n2ccccc12 returned MEX-5 binding -4, Runt-CBFb FRET 20, RanGTP-Impb inh 55*, KLK7 zymogen act -7 and Runt-SMMHC FRET 86*.
